According to ChEMBL document CHEMBL4715838, “Novel diosgenin derivatives containing 1,3,4-oxadiazole/thiadiazole moieties as potential antitumor agents: Design, synthesis and cytotoxic evaluation” (Eur J Med Chem, 2020):
The source made the active and inactive calls. No cut-off for these calls is given here.

Columns and labels:
GES1 = test: Cytotoxicity against human GES1 cells assessed as reduction in cell viability measured after 48 hrs by MTT assay; assay type: cell-based; settings: GES1, 48 h
Outline: (§1)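 Cells in DMEM with 10% FBS, penicillin/streptomycin, 37 °C, 5% CO2. Seeded at 5×10^3 per well directly into medium holding graded concentrations of sample and incubated 48 h. MTT (5 mg/mL in PBS) added for 4 h, medium replaced with DMSO, absorbance read at 492 nm. IC50 taken as the concentration giving 50% inhibition of proliferation; three replicates, means ± SD.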

HepG2 [1] = test: Cytotoxicity against human HepG2 cells assessed as reduction in cell viability measured after 48 hrs by MTT assay; assay type: functional, cell-based; settings: HepG2, 48 h; outline: as §1
A549 [2] = test: Cytotoxicity against human A549 cells assessed as reduction in cell viability measured after 48 hrs by MTT assay; assay type: functional, cell-based; settings: A549, 48 h; outline: as §1
MCF7 = test: Cytotoxicity against human MCF7 cells assessed as reduction in cell viability measured after 48 hrs by MTT assay; assay type: functional, cell-based; settings: MCF7, 48 h; outline: as §1
HCT-116 = test: Cytotoxicity against human HCT-116 cells assessed as reduction in cell viability measured after 48 hrs by MTT assay; assay type: functional, cell-based; settings: HCT-116, 48 h; outline: as §1
HepG2 [3] = test: Potency index, ratio of diosgenin IC50 to test compound IC50 for cytotoxicity against human HepG2 cells assessed as reduction in cell viability; assay type: functional
A549 [4] = test: Induction of apoptosis in human A549 cells assessed as cell shrinkage at 30 uM measured after 48 hrs by phase contrast microscopic analysis; assay type: functional, cell-based
Outline: (§2)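 A549 seeded at 2×10^5 cells/well and allowed to settle 24 h. Then exposed 48 h to test compound (15 or 30 μM) or diosgenin (30 μM); controls received 0.1% DMSO. Cell shape examined by phase contrast microscopy.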

A549 [5] = test: Induction of apoptosis in human A549 cells assessed as cell rounding at 30 uM measured after 48 hrs by phase contrast microscopic analysis; assay type: functional, cell-based; outline: as §2
A549 [6] = test: Induction of apoptosis in human A549 cells assessed as membrane blebbing at 30 uM measured after 48 hrs by phase contrast microscopic analysis; assay type: functional, cell-based; outline: as §2
A549 [7] = test: Induction of apoptosis in human A549 cells assessed as formation of apoptotic bodies at 30 uM measured after 48 hrs by phase contrast microscopic analysis; assay type: functional, cell-based; outline: as §2
A549 [8] = test: Induction of apoptosis in human A549 cells assessed as early apoptotic cells at 15 uM after 48 hrs by AnnexinV-FITC/propidium iodide staining based flow cytometry analysis (reference value: 0.5 to 2.3 %); assay type: functional
A549 [9] = test: Induction of apoptosis in human A549 cells assessed as late apoptotic cells at 15 uM after 48 hrs by AnnexinV-FITC/propidium iodide staining based flow cytometry analysis (reference value: 1 to 3.1 %); assay type: functional
A549 [10] = test: Induction of apoptosis in human A549 cells assessed as early apoptotic cells at 30 uM after 48 hrs by AnnexinV-FITC/propidium iodide staining based flow cytometry analysis (reference value: 0.5 to 2.3 %); assay type: functional
A549 [11] = test: Induction of apoptosis in human A549 cells assessed as late apoptotic cells at 30 uM after 48 hrs by AnnexinV-FITC/propidium iodide staining based flow cytometry analysis (reference value: 1 to 3.1 %); assay type: functional
A549 [12] = test: Induction of apoptosis in human A549 cells assessed as increase in cleaved caspase 3 expression at 15 to 30 uM by Western blot analysis; assay type: functional, cell-based; settings: dose 15-30 µM
Outline: (§3)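 A549 treated with compound (0, 7.5, 15, 30 μM) or diosgenin (0, 15, 30 μM), lysed in RIPA and boiled 10 min. 30 μg protein run on 10% SDS-PAGE, blotted to nitrocellulose, blocked in 5% BSA. Primary antibodies used at 1:1000, HRP secondary at 1:5000 for 2 h, ECL detection. β-actin served as loading control.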

A549 [13] = test: Induction of apoptosis in human A549 cells assessed as increase in cleaved caspase 9 expression at 15 to 30 uM by Western blot analysis; assay type: functional, cell-based; settings: dose 15-30 µM; outline: as §3
A549 [14] = test: Induction of apoptosis in human A549 cells assessed as increase in cleaved PARP expression at 15 to 30 uM by Western blot analysis; assay type: functional, cell-based; settings: dose 15-30 µM; outline: as §3

SMILES	IC50 (GES1)	IC50 (HepG2 [1])	IC50 (A549 [2])	IC50 (MCF7)	IC50 (HCT-116)	further results
CC(=O)O[C@H]1CC[C@@]2(C)C(=CC[C@H]3[C@@H]4C[C@@H]5O[C@H](CC[C@H](C)c6nnc(-c7cccc8ccccc78)o6)[C@@H](C)[C@@H]5[C@@]4(C)CC[C@@H]32)C1	70.1 µM	–	–	–	–	–
CC(=O)O[C@H]1CC[C@@]2(C)C(=CC[C@H]3[C@@H]4C[C@@H]5O[C@H](CC[C@@H](C)c6nnc(-c7cccnc7)o6)[C@@H](C)[C@@H]5[C@@]4(C)CC[C@@H]32)C1	62.4 µM	82.6 µM	33.5 µM	> 100 µM	72.5 µM	–
CC(=O)O[C@H]1CC[C@@]2(C)C(=CC[C@H]3[C@@H]4C[C@@H]5O[C@H](CC[C@@H](C)c6nnc(C)s6)[C@@H](C)[C@@H]5[C@@]4(C)CC[C@@H]32)C1	75.8 µM	34.2 µM	40.3 µM	47.7 µM	> 100 µM	–
COc1ccc(-c2nnc([C@H](C)CC[C@H]3O[C@H]4C[C@H]5[C@@H]6CC=C7C[C@@H](O)CC[C@]7(C)[C@H]6CC[C@]5(C)[C@H]4[C@@H]3C)o2)cc1	–	–	–	–	> 100 µM	–
CO[C@@]12[C@H](COC(N)=O)C3=C(C(=O)C(C)=C(N)C3=O)N1C[C@@H]1N[C@@H]12 [MITOMYCIN]	21.1 µM	32.6 µM	11 µM	16.7 µM	11 µM	–
C[C@H]1[C@H]2[C@H](C[C@H]3[C@@H]4CC=C5C[C@@H](O)CC[C@]5(C)[C@H]4CC[C@]23C)O[C@@H]1CC[C@H](C)c1nnc(-c2cccc3ccccc23)o1	298 µM	29.2 µM	31.3 µM	69.7 µM	> 100 µM	–
C[C@H]1[C@H]2[C@H](C[C@H]3[C@@H]4CC=C5C[C@@H](O)CC[C@]5(C)[C@H]4CC[C@]23C)O[C@@H]1CC[C@H](C)c1nnc(-c2cccc3ccccc23)s1	201 µM	32.9 µM	18.3 µM	63.8 µM	46.6 µM	Ratio IC50 (HepG2 [3]): 1.02
Cc1nnc([C@H](C)CC[C@H]2O[C@H]3C[C@H]4[C@@H]5CC=C6C[C@@H](O)CC[C@]6(C)[C@H]5CC[C@]4(C)[C@H]3[C@@H]2C)s1	107 µM	33.2 µM	36.7 µM	33.8 µM	48.9 µM	–
C[C@H]1[C@H]2[C@H](C[C@H]3[C@@H]4CC=C5C[C@@H](O)CC[C@]5(C)[C@H]4CC[C@]23C)O[C@@H]1CC[C@@H](C)c1nnc(-c2cccnc2)s1	354 µM	8.83 µM	7.68 µM	> 100 µM	51.6 µM	–
CC(=O)O[C@H]1CC[C@@]2(C)C(=CC[C@H]3[C@@H]4C[C@@H]5O[C@H](CC[C@H](C)c6nnc(-c7cccc8ccccc78)s6)[C@@H](C)[C@@H]5[C@@]4(C)CC[C@@H]32)C1	–	–	> 100 µM	–	> 100 µM	–
COc1ccc(-c2nnc([C@H](C)CC[C@H]3O[C@H]4C[C@H]5[C@@H]6CC=C7C[C@@H](OC(C)=O)CC[C@]7(C)[C@H]6CC[C@]5(C)[C@H]4[C@@H]3C)o2)cc1	151 µM	–	–	–	–	–
CC(=O)O[C@H]1CC[C@@]2(C)C(=CC[C@H]3[C@@H]4C[C@@H]5O[C@H](CC[C@@H](C)c6nnc(C)o6)[C@@H](C)[C@@H]5[C@@]4(C)CC[C@@H]32)C1	98.2 µM	57.6 µM	34.4 µM	44.8 µM	78.8 µM	–
CC(=O)O[C@H]1CC[C@@]2(C)C(=CC[C@H]3[C@@H]4C[C@@H]5O[C@H](CC[C@@H](C)c6nnc(-c7ccccc7)o6)[C@@H](C)[C@@H]5[C@@]4(C)CC[C@@H]32)C1	82.3 µM	63.2 µM	84.5 µM	> 100 µM	> 100 µM	–
Cc1nnc([C@H](C)CC[C@H]2O[C@H]3C[C@H]4[C@@H]5CC=C6C[C@@H](O)CC[C@]6(C)[C@H]5CC[C@]4(C)[C@H]3[C@@H]2C)o1	72.8 µM	34.2 µM	30.4 µM	20.4 µM	51.6 µM	–
C[C@H]1[C@H]2[C@H](C[C@H]3[C@@H]4CC=C5C[C@@H](O)CC[C@]5(C)[C@H]4CC[C@]23C)O[C@@H]1CC[C@@H](C)c1nnc(-c2cccnc2)o1	199 µM	> 100 µM	98.1 µM	> 100 µM	> 100 µM	–
C[C@@H]1CC[C@@]2(OC1)O[C@H]1C[C@H]3[C@@H]4CC=C5C[C@@H](O)CC[C@]5(C)[C@H]4CC[C@]3(C)[C@H]1[C@@H]2C [DISOGENIN]	101 µM	33.9 µM	26.4 µM	23.9 µM	49.1 µM	Activity (A549 [4]): inactive; Activity (A549 [5]): inactive; Activity (A549 [6]): inactive; Activity (A549 [7]): inactive; Activity (A549 [8]): 2.3%; Activity (A549 [9]): 3.1%; Activity (A549 [10]): 2.5%; Activity (A549 [11]): 2%; Activity (A549 [12]): inactive; Activity (A549 [13]): inactive; Activity (A549 [14]): inactive
C[C@H]1[C@H]2[C@H](C[C@H]3[C@@H]4CC=C5C[C@@H](O)CC[C@]5(C)[C@H]4CC[C@]23C)O[C@@H]1CC[C@@H](C)c1nnc(-c2ccccc2)s1	527 µM	32.1 µM	15 µM	27.4 µM	48.9 µM	Ratio IC50 (HepG2 [3]): 1.05
C[C@H]1[C@H]2[C@H](C[C@H]3[C@@H]4CC=C5C[C@@H](O)CC[C@]5(C)[C@H]4CC[C@]23C)O[C@@H]1CC[C@@H](C)c1nnc(-c2ccccc2)o1	120 µM	39.5 µM	64.2 µM	53 µM	> 100 µM	–
COc1ccc(-c2nnc([C@H](C)CC[C@H]3O[C@H]4C[C@H]5[C@@H]6CC=C7C[C@@H](O)CC[C@]7(C)[C@H]6CC[C@]5(C)[C@H]4[C@@H]3C)s2)cc1	209 µM	23.1 µM	16.4 µM	> 100 µM	> 100 µM	–
